Source: PubChem
PPC-1+TRAIL kill: compounds killing PPC-1 cancer cells with TRAIL present, primary screen, TRAIL potentiator project, ATPLite luminescence, uHTS. PPC-1 cells + TRAIL, ATPLite viability luminescence. cell killing (% activity), % at 4 µM or 5 µM. actives 0.41% (n = 220,000);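 active means cell killing above 50% in the first pass at 4 µM, then a duplicate retest at 5 µM averaging 50% or more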;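 further: plate controls were cells with TRAIL plus DMSO for no effect and medium-only wells lacking cells for full effect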
FLuc stim CS: FLuc activators, initial screening, artefact control for FLuc-dependent activation tests, biochemical, ATPlite luminescence | ATPlite luciferase biochemical, 10 min; 0 = ATP-free wells, 1 = DMSO control | activation factor at 10 µM | 200,000 tested, under 10 active | AID 1027, 2008;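 active means luciferase activation factor, scaled between plate controls, of at least 2 with compound at 10 µM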
Target sequence (P08659 whole entry, looked up): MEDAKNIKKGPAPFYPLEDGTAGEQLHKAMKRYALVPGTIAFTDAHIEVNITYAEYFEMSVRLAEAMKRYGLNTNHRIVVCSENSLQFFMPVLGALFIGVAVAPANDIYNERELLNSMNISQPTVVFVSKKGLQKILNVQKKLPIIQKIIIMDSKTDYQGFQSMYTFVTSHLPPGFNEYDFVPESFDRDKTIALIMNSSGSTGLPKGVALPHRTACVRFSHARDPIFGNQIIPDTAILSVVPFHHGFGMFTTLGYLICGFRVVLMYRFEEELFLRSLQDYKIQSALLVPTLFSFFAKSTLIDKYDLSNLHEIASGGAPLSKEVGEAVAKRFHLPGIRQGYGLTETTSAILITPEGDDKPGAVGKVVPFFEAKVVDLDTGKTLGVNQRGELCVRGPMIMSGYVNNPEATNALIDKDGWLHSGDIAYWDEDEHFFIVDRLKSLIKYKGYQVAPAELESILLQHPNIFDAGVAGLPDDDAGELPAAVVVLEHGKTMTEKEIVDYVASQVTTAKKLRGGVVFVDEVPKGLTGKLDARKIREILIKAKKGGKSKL
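Assay system: Luciferase/luciferin reagent mix; Medium: PBS as buffer for the ATP substrate; Dosing: test compounds dosed from 2 mM stocks in 100% DMSO; Times: 10 min, room temperature; Signal: luminescence from luciferase reaction; Read-out: luciferase activation; Controls: No-ATP low control, compound-free enzyme-plus-ATP high control.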
FLuc inh counter: firefly luciferase enzyme inhibitors, primary screen, artefact control for luciferase-based inhibitor screens, biochemical, luminescence, ATPLite; Luciferin 4-monooxygenase (Photinus pyralis), P08659; 10 min; actives 1.5% (n = 200,000); AID 1006, 2008; inhibition, % at 10 µM;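 active means inhibition above about 50% when tested at 10 µM, limit read from the data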
TRAIL sens C8: viability loss with TRAIL in NB7+C8 cells, primary screen, TRAIL sensitizer project, cell-based, ATPlite luminescence | actives 1% (n = 360,000) | inhibition (viability loss, TRAIL sensitization), % at 10 µM | AID 624354, 2012;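 active means compounds causing at least 50% loss of cell viability in the single-dose screen, relative to plate controls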
The depositor's hits bear a star; · = no result shown. Rows were chosen to be rich in hits. Some 1.6% of all compounds tested hit in one or more screens of this group.

SMILES | PPC-1+TRAIL kill | FLuc stim CS | FLuc inh counter | TRAIL sens C8
O=C(O)c1cc(-c2ccco2)nc2ccccc12 | 2 | 0.9 | 8 | -3
COC(=O)CC1C(=O)NCCN1C(=O)NC1CCCCC1 (configuration not stated) | 14 | 1.1 | -7 | -6
CCCCN1C(C)=CC(=C2C(=O)c3ccccc3C2=O)C=C1C | 31 | 0.2 | 77* | 66*
Oc1cccc(/C=N/Nc2cccc3cccnc23)c1 | 33 | 0.2 | 81* | 54*
Cc1[nH]n(-c2cccc(Cl)c2)c(=O)c1C=NCc1ccco1 | 0 | 0.3 | 65* | 8
COc1ccc2oc(=Nc3ccccc3)c(-c3nc4ccccc4[nH]3)cc2c1 | 61* | 0.4 | 61* | 63*
COc1ccc(/C=N/Nc2cc(C)nc3ccc(Br)cc23)cc1 | · | · | · | 49*
COc1cccc(/C=N/n2cnc3c(cnn3-c3ccccc3)c2=O)c1 | 24 | · | · | -13
O=C(Cc1cccs1)Nc1nc2c(s1)CCCC2 | 14 | 0.8 | 16 | 2
CSc1ccc(C(=O)/C=C/c2ccc(N)cc2)cc1 | 44 | 0.1 | 90* | 55*
Cc1nc(SCC(=O)NC(C)c2ccccc2)c2oc3ccccc3c2n1 (configuration not stated) | 8 | 1 | -3 | 31
Cc1ccccc1S(=O)(=O)Cc1ccc(C(=O)NC(C)c2ccc3c(c2)OCCO3)o1 (configuration not stated) | 14 | 1 | -4 | 2
COc1cc(/C=N/NC(=O)c2cccs2)ccc1O | 6 | · | · | 21
Cc1ccc2nc(-c3ccc4c(c3)NC(=O)CO4)cn2c1 | 48 | · | · | 33
O=C(O/N=C(/c1ccccc1)c1ccncc1)c1ccc(F)cc1 | 17 | 1 | -2 | -1
O=C(N/N=C/c1ccc(OC(F)F)cc1)C1=COCCO1 | 31 | 0.3 | 68* | 29
O=C(/C=C/c1nc2ccccc2s1)N1CCCCCC1 | 7 | 0.4 | 62* | 25
COCCN1C[C@@H](CO)O[C@@H](n2cnc3c(NC4CCCC4)ncnc32)C1 | · | · | · | -14
Cc1cc(NC(=O)c2ccccc2-c2ccccc2C(=O)O)no1 | 50* | 1 | 0 | 8
CC(OC(=O)c1ccc(S(C)(=O)=O)c([N+](=O)[O-])c1)C(=O)NC1C2CC3CC(C2)CC1C3 (configuration not stated) | · | · | · | 73*
COc1ccc(N(C(C)C(=O)NN=C2CCCCCCC2)S(C)(=O)=O)cc1 (configuration not stated) | 8 | 1.1 | -7 | 7
Cn1ncc2c(O/N=C(\N)c3ccc(C(C)(C)C)cc3)ncnc21 | 19 | · | · | 92*
CC(C)(C)OC(=O)N1O[C@H]2CC1[C@@H]1[C@@H]2N=NN1CCc1ccncc1 | · | · | · | 9
S=C1Cc2ccccc2N1 | 22 | · | · | 60*
COc1cc(NS(=O)(=O)c2ccc(F)cc2)c(OC)cc1NC(=O)C1CC1 | 7 | 1.1 | -5 | ·
SMILES | PPC-1+TRAIL kill | FLuc stim CS | FLuc inh counter | TRAIL sens C8
Cc1ccc2nc(-c3ccccc3N)[nH]c2c1 | 47 | 0.2 | 80* | 33
CC(C)c1ccc(NC(=O)Nc2nc(C(C)N)cs2)cc1 (configuration not stated) | · | · | · | 1
O=C(NC1=NCCS1)c1ccc(Cl)cc1 | · | · | · | 7
COc1ccccc1/C=N/OC(=O)c1ccc(F)cc1 | 16 | 0.3 | 74* | -10
O=C(Nc1sc2c(c1C(=O)O)CCCCC2)c1ccccc1 | 36 | 0.3 | 72* | 38
O=c1/c(=C\c2cccnc2)sc2nc3ccccc3n12 | 26 | 0.4 | 58* | -3
Cc1nn(-c2ccccc2)c(C)c1/C=N/NC(=O)c1cc(C(C)(C)C)[nH]n1 | 24 | 1 | 0 | 52*
O=C(CSc1nnc(NC(=O)c2ccco2)s1)NCc1ccc2c(c1)OCO2 | -4 | 1 | 4 | -7
COc1ccc2c(c1OC)C(=O)N1c3ccccc3SC21 (configuration not stated) | 5 | 0.5 | 54* | 27
COc1cc(/C=C/C(=O)OCN2C(=O)c3ccccc3C2=O)ccc1OC(F)F | · | · | · | -5
COc1ccc(Nc2nc(N3CCN(S(C)(=O)=O)CC3)nc3ccccc23)c(OC)c1 | · | · | · | -4
Nc1nc2ccc(N3CCOCC3)cc2s1 | 18 | 0.3 | 66* | 48
O=C(Nc1nnc(-c2ccc(Br)cc2)o1)c1ccco1 | · | · | · | 54*
Cc1cccc(C(=O)N/N=C/c2ccc[nH]2)c1 | 7 | 0.7 | 26 | -24
Cc1ccccc1NC(=O)c1ccc(C)c(S(=O)(=O)N2CCN(C)CC2)c1 | · | · | · | 1
Cc1nn(-c2ccccc2)c(Cl)c1/C=N/NC(=O)c1ccccc1F | 3 | · | · | 7
